Experiments:
[1] = Selectivity for rat liver sigma 2 receptor over guinea pig brain sigma 1 receptor
[2] = Displacement of [3H]DTG from sigma 2 receptor in rat liver membrane after 120 mins; assay type: cell membranes
Outline: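 Rat liver membranes (~300 µg protein) incubated with ~5 nM [3H]DTG plus 1 µM (+)-pentazocine to mask σ1 sites, 120 min at room temperature; 10 µM haloperidol defines nonspecific binding; filtration and scintillation counting. One-site nonlinear regression IC50, converted to Ki by Cheng-Prusoff; mean ± SEM.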

[3] = biological target: Sigma non-opioid intracellular receptor 1 (Cavia porcellus, UniProt Q60492); assay: Displacement of [3H](+)-pentazocine from sigma 1 receptor in guinea pig brain membrane after 90 mins; assay type: cell membranes
Outline: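 Guinea pig brain membranes (~300 µg protein) with ~5 nM [3H](+)-pentazocine, 90 min at room temperature; nonspecific binding with 10 µM haloperidol; stopped with ice-cold Tris/NaCl buffer, filtered, scintillation counted. IC50 by nonlinear regression, one-site fit; Ki by Cheng-Prusoff, mean ± SEM.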

Heart [4] = assay: Biodistribution in heart of mouse EMT6 tumor bearing BALB/c mouse at 10 to 20 uCi after 60 mins; assay type: ADME, organism-based; settings: in vivo, 1 h
Outline: (§1)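 EMT-6 cells (5×10^5 in 100 µL PBS) implanted s.c. in scapular region of female Balb/c mice (~2 months, 17-22 g); studied 7-10 days later at ~0.2 cm3 tumor. 18F tracer 10-20 µCi in 100-150 µL saline via tail vein; ≥4 mice per time point; tissue removed at sacrifice, weighed, gamma-counted; %ID/g calculated.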

Blood [5] = assay: Biodistribution in blood of mouse EMT6 tumor bearing BALB/c mouse at 10 to 20 uCi after 120 mins; assay type: ADME, organism-based; settings: in vivo, 2 h; outline: as §1
EMT6 [6] = assay: Biodistribution in tumor of mouse EMT6 tumor bearing BALB/c mouse at 10 to 20 uCi after 120 mins; assay type: ADME, organism-based; settings: emt6, 2 h; outline: as §1
Lung [7] = assay: Biodistribution in lung of mouse EMT6 tumor bearing BALB/c mouse at 10 to 20 uCi after 120 mins; assay type: ADME, organism-based; settings: in vivo, 2 h; outline: as §1
[8] = Tumor to fat ratio of the drug in mouse EMT6 tumor bearing BALB/c mouse at 10 to 20 uCi after 2 hrs; assay type: ADME
Outline: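 Tumor-bearing female Balb/c mice (EMT-6 s.c. allograft, ~0.2 cm3) given 10-20 µCi 18F tracer in saline i.v. via tail vein; ≥4 per group; killed 120 min later. Tissues weighed and gamma-counted; ratio = tumor %ID/g divided by that organ's %ID/g.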

Brain [9] = assay: Biodistribution in brain of EMT6 tumor bearing BALB/c mouse at 10 to 20 uCi after 60 mins; assay type: ADME, organism-based; settings: in vivo, 1 h; outline: as §1
Blood [10] = assay: Biodistribution in blood of mouse EMT6 tumor bearing BALB/c mouse at 10 to 20 uCi after 30 mins; assay type: ADME, organism-based; settings: in vivo, 0.5 h; outline: as §1
Blood [11] = assay: Biodistribution in blood of mouse EMT6 tumor bearing BALB/c mouse at 10 to 20 uCi after 60 mins; assay type: ADME, organism-based; settings: in vivo, 1 h; outline: as §1
Heart [12] = assay: Biodistribution in heart of mouse EMT6 tumor bearing BALB/c mouse at 10 to 20 uCi after 30 mins; assay type: ADME, organism-based; settings: in vivo, 0.5 h; outline: as §1
Adipose tissue [13] = assay: Biodistribution in fat of mouse EMT6 tumor bearing BALB/c mouse at 10 to 20 uCi after 60 mins; assay type: ADME, organism-based; settings: in vivo, 1 h; outline: as §1
EMT6 [14] = assay: Biodistribution in tumor of mouse EMT6 tumor bearing BALB/c mouse at 10 to 20 uCi after 60 mins; assay type: ADME, organism-based; settings: emt6, 1 h; outline: as §1
Blood [15] = assay: Biodistribution in blood of mouse EMT6 tumor bearing BALB/c mouse at 10 to 20 uCi after 5 mins; assay type: ADME, organism-based; settings: in vivo; outline: as §1
Bone [16] = assay: Biodistribution in bone of mouse EMT6 tumor bearing BALB/c mouse at 10 to 20 uCi after 5 mins; assay type: ADME, organism-based, Bone element; settings: in vivo; outline: as §1
Heart [17] = assay: Biodistribution in heart of EMT6 tumor bearing BALB/c mouse at 10 to 20 uCi after 120 mins; assay type: ADME, organism-based; settings: in vivo, 2 h; outline: as §1
Bone [18] = assay: Biodistribution in bone of mouse EMT6 tumor bearing BALB/c mouse at 10 to 20 uCi after 120 mins; assay type: ADME, organism-based, Bone element; settings: in vivo, 2 h; outline: as §1
Lung [19] = assay: Biodistribution in lung of mouse EMT6 tumor bearing BALB/c mouse at 10 to 20 uCi after 5 mins; assay type: ADME, organism-based; settings: in vivo; outline: as §1
Liver [20] = assay: Biodistribution in liver of mouse EMT6 tumor bearing BALB/c mouse at 10 to 20 uCi after 120 mins; assay type: ADME, organism-based; settings: in vivo, 2 h; outline: as §1
EMT6 [21] = assay: Biodistribution in tumor of EMT6 tumor bearing BALB/c mouse 10 to 20 uCi after 30 mins; assay type: ADME, organism-based; settings: emt6, 0.5 h; outline: as §1
Adipose tissue [22] = assay: Biodistribution in fat of mouse EMT6 tumor bearing BALB/c mouse at 10 to 20 uCi after 30 mins; assay type: ADME, organism-based; settings: in vivo, 0.5 h; outline: as §1
Muscle tissue [23] = assay: Biodistribution in muscle of mouse EMT6 tumor bearing BALB/c mouse at 10 to 20 uCi after 30 mins; assay type: ADME, organism-based; settings: in vivo, 0.5 h; outline: as §1
Heart [24] = assay: Biodistribution in heart of mouse EMT6 tumor bearing BALB/c mouse at 10 to 20 uCi after 5 mins; assay type: ADME, organism-based; settings: in vivo; outline: as §1
Lung [25] = assay: Biodistribution in lung of mouse EMT6 tumor bearing BALB/c mouse at 10 to 20 uCi after 30 mins; assay type: ADME, organism-based; settings: in vivo, 0.5 h; outline: as §1
Adipose tissue [26] = assay: Biodistribution in fat of mouse EMT6 tumor bearing BALB/c mouse at 10 to 20 uCi after 5 mins; assay type: ADME, organism-based; settings: in vivo; outline: as §1
Liver [27] = assay: Biodistribution in liver of mouse EMT6 tumor bearing BALB/c mouse at 10 to 20 uCi after 30 mins; assay type: ADME, organism-based; settings: in vivo, 0.5 h; outline: as §1
Liver [28] = assay: Biodistribution in liver of mouse EMT6 tumor bearing BALB/c mouse at 10 to 20 uCi after 60 mins; assay type: ADME, organism-based; settings: in vivo, 1 h; outline: as §1
Lung [29] = assay: Biodistribution in lung of mouse EMT6 tumor bearing BALB/c mouse at 10 to 20 uCi after 60 mins; assay type: ADME, organism-based; settings: in vivo, 1 h; outline: as §1
Bone [30] = assay: Biodistribution in bone of mouse EMT6 tumor bearing BALB/c mouse at 10 to 20 uCi after 30 mins; assay type: ADME, organism-based, Bone element; settings: in vivo, 0.5 h; outline: as §1
Kidney [31] = assay: Biodistribution in kidney of mouse EMT6 tumor bearing BALB/c mouse at 10 to 20 uCi after 30 mins; assay type: ADME, organism-based; settings: in vivo, 0.5 h; outline: as §1
Muscle tissue [32] = assay: Biodistribution in muscle of mouse EMT6 tumor bearing BALB/c mouse at 10 to 20 uCi after 60 mins; assay type: ADME, organism-based; settings: in vivo, 1 h; outline: as §1
Muscle tissue [33] = assay: Biodistribution in muscle of mouse EMT6 tumor bearing BALB/c mouse at 10 to 20 uCi after 120 mins; assay type: ADME, organism-based; settings: in vivo, 2 h; outline: as §1
Adipose tissue [34] = assay: Biodistribution in fat of mouse EMT6 tumor bearing BALB/c mouse at 10 to 20 uCi after 120 mins; assay type: ADME, organism-based; settings: in vivo, 2 h; outline: as §1
Brain [35] = assay: Biodistribution in brain of mouse EMT6 tumor bearing BALB/c mouse at 10 to 20 uCi after 120 mins; assay type: ADME, organism-based; settings: in vivo, 2 h; outline: as §1
Kidney [36] = assay: Biodistribution in kidney of mouse EMT6 tumor bearing BALB/c mouse at 10 to 20 uCi after 5 mins; assay type: ADME, organism-based; settings: in vivo; outline: as §1
Kidney [37] = assay: Biodistribution in kidney of mouse EMT6 tumor bearing BALB/c mouse at 10 to 20 uCi after 60 mins; assay type: ADME, organism-based; settings: in vivo, 1 h; outline: as §1
EMT6 [38] = assay: Biodistribution in tumor of mouse EMT6 tumor bearing BALB/c mouse at 10 to 20 uCi after 5 mins; assay type: ADME, organism-based; settings: emt6, 5 min; outline: as §1
Muscle tissue [39] = assay: Biodistribution in muscle of EMT6 tumor bearing BALB/c mouse at 10 to 20 uCi after 5 mins; assay type: ADME, organism-based; settings: in vivo; outline: as §1
Liver [40] = assay: Biodistribution in liver of mouse EMT6 tumor bearing BALB/c mouse at 10 to 20 uCi after 5 mins; assay type: ADME, organism-based; settings: in vivo; outline: as §1
Bone [41] = assay: Biodistribution in bone of mouse EMT6 tumor bearing BALB/c mouse at 10 to 20 uCi after 60 mins; assay type: ADME, organism-based, Bone element; settings: in vivo, 1 h; outline: as §1
Kidney [42] = assay: Biodistribution in kidney of mouse EMT6 tumor bearing BALB/c mouse at 10 to 20 uCi after 120 mins; assay type: ADME, organism-based; settings: in vivo, 2 h; outline: as §1
Brain [43] = assay: Biodistribution in brain of EMT6 tumor bearing BALB/c mouse at 10 to 20 uCi after 30 mins; assay type: ADME, organism-based; settings: in vivo, 0.5 h; outline: as §1
Brain [44] = assay: Biodistribution in brain of EMT6 tumor bearing BALB/c mouse at 10 to 20 uCi after 5 mins; assay type: ADME, organism-based; settings: in vivo; outline: as §1

Sequence of Sigma non-opioid intracellular receptor 1 (Q60492 whole entry): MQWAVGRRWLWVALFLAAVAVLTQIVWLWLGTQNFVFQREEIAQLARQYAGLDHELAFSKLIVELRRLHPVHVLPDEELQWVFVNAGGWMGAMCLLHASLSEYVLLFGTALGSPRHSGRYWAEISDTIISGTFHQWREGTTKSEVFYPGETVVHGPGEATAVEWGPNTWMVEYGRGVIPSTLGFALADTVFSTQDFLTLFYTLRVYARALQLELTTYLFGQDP

With `COc1cc2c(cc1OC)CN(CCCCNC(=O)c1cc(I)cc(OC)c1OCCF)CC2` the Ratio Ki [1] was 8190 and the Ki [2] was 0.26 nM.
Work on `COc1cc2c(cc1OC)CN(CCCCNC(=O)c1cc(Br)ccc1OCCF)CC2` yielded a Ratio Ki [1] of 1660 and a Ki [2] of 0.65 nM.
With `COc1cc2c(cc1OC)CN(CCCCNC(=O)c1cc(Br)cc(OC)c1OCCF)CC2` the Ki [3] was 15300 nM, the Ratio Ki [1] was 40 and the Ki [2] was 386 nM.
`COc1cc2c(cc1OC)CN(CCCCNC(=O)c1cc(Br)ccc1OCC[18F])CC2` gave a Drug uptake (Heart [4]) of 1.04 % ID/g, a Drug uptake (Blood [5]) of 0.52 % ID/g and a Drug uptake (EMT6 [6]) of 0.96 % ID/g. It also gave a Drug uptake (Lung [7]) of 0.51 % ID/g, a Ratio [8] of 6 and a Drug uptake (Brain [9]) of 0.32 % ID/g. For the same compound, the Drug uptake (Blood [10]) was 2.81 % ID/g, the Drug uptake (Blood [11]) was 1.69 % ID/g and the Drug uptake (Heart [12]) was 1.55 % ID/g. The Drug uptake (Adipose tissue [13]) was 0.38 % ID/g, the Drug uptake (EMT6 [14]) was 2.09 % ID/g and the Drug uptake (Blood [15]) was 3.57 % ID/g. For the same compound, the Drug uptake (Bone [16]) was 2.9 % ID/g, the Drug uptake (Heart [17]) was 0.4 % ID/g and the Drug uptake (Bone [18]) was 1.28 % ID/g. For the same compound, the Drug uptake (Lung [19]) was 12.08 % ID/g, the Drug uptake (Liver [20]) was 2.3 % ID/g and the Drug uptake (EMT6 [21]) was 2.59 % ID/g. For the same compound, the Drug uptake (Adipose tissue [22]) was 0.96 % ID/g, the Drug uptake (Muscle tissue [23]) was 0.98 % ID/g and the Drug uptake (Heart [24]) was 3.74 % ID/g. It also gave a Drug uptake (Lung [25]) of 3.08 % ID/g, a Drug uptake (Adipose tissue [26]) of 2.85 % ID/g and a Drug uptake (Liver [27]) of 13.12 % ID/g. It also gave a Drug uptake (Liver [28]) of 5.69 % ID/g, a Drug uptake (Lung [29]) of 1.6 % ID/g and a Drug uptake (Bone [30]) of 1.17 % ID/g. It also gave a Drug uptake (Kidney [31]) of 17.55 % ID/g, a Drug uptake (Muscle tissue [32]) of 0.58 % ID/g and a Drug uptake (Muscle tissue [33]) of 0.28 % ID/g. For the same compound, the Drug uptake (Adipose tissue [34]) was 0.15 % ID/g, the Drug uptake (Brain [35]) was 0.2 % ID/g and the Drug uptake (Kidney [36]) was 42.94 % ID/g. It also gave a Drug uptake (Kidney [37]) of 6.92 % ID/g, a Drug uptake (EMT6 [38]) of 3.28 % ID/g and a Drug uptake (Muscle tissue [39]) of 1.95 % ID/g. It also gave a Drug uptake (Liver [40]) of 32.6 % ID/g, a Drug uptake (Bone [41]) of 1.12 % ID/g and a Drug uptake (Kidney [42]) of 1.12 % ID/g. It also gave a Drug uptake (Brain [43]) of 0.4 % ID/g and a Drug uptake (Brain [44]) of 1.09 % ID/g.
